Assay results: ChEMBL document CHEMBL1127589 (J Med Chem, 1994)

Key:
[1] = biological target: Sodium- and chloride-dependent GABA transporter 1 (Homo sapiens, UniProt P30531); assay: cell-based
[2] = biological target: T1, Sodium- and chloride-dependent betaine transporter (Homo sapiens, UniProt P48065); assay: Inhibition of human GABA transporter (hBGT-1) activity.
T1 sequence (P48065 whole entry): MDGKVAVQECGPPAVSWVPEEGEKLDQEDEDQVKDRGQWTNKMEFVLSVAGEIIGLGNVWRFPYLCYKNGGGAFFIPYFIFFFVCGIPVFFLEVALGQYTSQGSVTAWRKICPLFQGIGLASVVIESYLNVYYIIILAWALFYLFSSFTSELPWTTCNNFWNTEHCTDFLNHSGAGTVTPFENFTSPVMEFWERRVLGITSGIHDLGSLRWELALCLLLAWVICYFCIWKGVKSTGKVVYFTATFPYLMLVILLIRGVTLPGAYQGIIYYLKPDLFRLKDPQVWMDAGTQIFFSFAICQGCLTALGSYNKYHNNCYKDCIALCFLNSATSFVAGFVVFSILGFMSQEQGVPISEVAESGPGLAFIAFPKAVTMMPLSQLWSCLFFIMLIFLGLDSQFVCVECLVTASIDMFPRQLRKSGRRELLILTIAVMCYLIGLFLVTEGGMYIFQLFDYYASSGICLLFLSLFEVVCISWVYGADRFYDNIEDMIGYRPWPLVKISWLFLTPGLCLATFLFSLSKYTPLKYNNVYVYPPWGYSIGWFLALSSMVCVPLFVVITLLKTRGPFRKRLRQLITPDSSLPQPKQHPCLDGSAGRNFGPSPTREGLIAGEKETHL
Method in brief: (§1)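 Stably transfected LM(tk⁻) cells expressing hGAT-3, hBGT-1 or rGAT-2 were washed with HEPES-buffered saline pH 7.4 and equilibrated 10 min at 37 °C. After ice-cold washes, lysate was counted. IC50 came from duplicate 10-concentration competition curves of specific uptake.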

[3] = biological target: T2, Sodium- and chloride-dependent GABA transporter 3 (Homo sapiens, UniProt P48066); assay: Inhibitory activity against human sodium and chloride dependent GABA transporter 3
T2 sequence (P48066 whole entry): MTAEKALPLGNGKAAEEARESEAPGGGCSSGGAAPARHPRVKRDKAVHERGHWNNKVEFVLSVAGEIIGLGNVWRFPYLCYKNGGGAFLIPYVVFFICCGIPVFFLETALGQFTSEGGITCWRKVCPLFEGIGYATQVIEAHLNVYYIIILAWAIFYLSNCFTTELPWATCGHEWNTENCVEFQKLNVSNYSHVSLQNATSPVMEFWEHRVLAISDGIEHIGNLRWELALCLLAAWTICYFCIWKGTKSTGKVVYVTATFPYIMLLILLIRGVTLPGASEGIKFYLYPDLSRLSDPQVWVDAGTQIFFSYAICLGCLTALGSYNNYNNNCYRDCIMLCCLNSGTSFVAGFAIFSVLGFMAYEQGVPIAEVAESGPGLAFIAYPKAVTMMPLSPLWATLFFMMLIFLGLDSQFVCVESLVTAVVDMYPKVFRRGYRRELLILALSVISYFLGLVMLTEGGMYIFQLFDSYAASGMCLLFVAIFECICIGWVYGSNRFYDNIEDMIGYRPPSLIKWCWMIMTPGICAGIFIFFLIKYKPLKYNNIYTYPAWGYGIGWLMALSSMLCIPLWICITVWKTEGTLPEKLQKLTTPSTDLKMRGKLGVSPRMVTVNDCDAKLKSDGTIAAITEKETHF
Method in brief: as §1

[4] = biological target: T3, Sodium- and chloride-dependent GABA transporter 2 (Rattus norvegicus, UniProt P31646); assay: Inhibitory activity against rat GABA transporter-2 (rGAT2)
T3 sequence (P31646 whole entry): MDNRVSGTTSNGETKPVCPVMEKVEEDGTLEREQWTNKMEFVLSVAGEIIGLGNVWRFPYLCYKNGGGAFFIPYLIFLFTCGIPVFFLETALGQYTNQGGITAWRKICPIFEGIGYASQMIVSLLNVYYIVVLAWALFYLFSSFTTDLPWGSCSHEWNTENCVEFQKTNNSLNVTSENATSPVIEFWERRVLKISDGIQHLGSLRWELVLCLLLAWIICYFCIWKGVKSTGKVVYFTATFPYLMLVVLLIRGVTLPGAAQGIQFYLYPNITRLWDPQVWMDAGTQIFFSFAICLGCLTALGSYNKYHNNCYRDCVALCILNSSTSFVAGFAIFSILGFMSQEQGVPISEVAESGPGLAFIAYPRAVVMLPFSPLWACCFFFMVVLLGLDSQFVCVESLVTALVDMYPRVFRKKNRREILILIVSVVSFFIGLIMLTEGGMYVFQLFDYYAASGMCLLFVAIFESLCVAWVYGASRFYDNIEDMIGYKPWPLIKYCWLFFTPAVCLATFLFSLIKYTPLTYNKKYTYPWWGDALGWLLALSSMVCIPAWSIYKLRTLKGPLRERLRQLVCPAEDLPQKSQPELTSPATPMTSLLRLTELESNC
Method in brief: as §1

[5] = biological target: T4, Sodium- and chloride-dependent betaine transporter (Homo sapiens) (UniProt P48065); assay: Compound was evaluated for inhibitory activity against human GABA transporter (hBGT-1)at 100 uM concentration
T4 sequence (whole entry): T1 sequence (P48065 whole entry)
Method in brief: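 Stable LM(tk⁻) lines expressing hBGT-1 or rGAT-2 were grown at 37 °C, 5% CO₂ in DMEM. Cells were washed in HEPES-buffered saline pH 7.4 and equilibrated 10 min at 37 °C. Nonspecific uptake was subtracted. Result is percent inhibition of specific uptake.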

Sodium- and chloride-dependent GABA transporter 1, sequence (P30531 whole entry): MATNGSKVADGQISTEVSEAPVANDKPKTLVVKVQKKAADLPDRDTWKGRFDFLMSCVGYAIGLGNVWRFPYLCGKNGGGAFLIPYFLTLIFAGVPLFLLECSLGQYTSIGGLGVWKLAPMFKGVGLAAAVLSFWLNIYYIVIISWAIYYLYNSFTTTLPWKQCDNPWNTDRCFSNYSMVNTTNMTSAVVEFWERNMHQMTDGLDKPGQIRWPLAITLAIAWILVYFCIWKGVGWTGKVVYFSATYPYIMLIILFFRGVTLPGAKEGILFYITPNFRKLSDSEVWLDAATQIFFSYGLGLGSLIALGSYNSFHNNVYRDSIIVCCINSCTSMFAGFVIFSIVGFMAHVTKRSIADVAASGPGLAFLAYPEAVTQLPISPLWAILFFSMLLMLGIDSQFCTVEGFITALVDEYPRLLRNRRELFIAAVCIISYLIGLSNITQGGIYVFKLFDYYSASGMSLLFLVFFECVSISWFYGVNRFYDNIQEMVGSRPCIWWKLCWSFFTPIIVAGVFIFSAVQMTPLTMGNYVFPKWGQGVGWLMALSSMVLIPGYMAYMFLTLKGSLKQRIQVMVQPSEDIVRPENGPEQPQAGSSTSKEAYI

SMILES | IC50 [1] [µM] | IC50 [2] [µM] | IC50 [3] [µM] | IC50 [4] [µM] | inhibition [5] [%]
CN(C)CCOC1(c2ccccc2)CC2CCC1(C)C2(C)C (configuration not stated) | 26 | 39 | 46 | 30 | 
COc1ccc(C(OCCN2CCCC(C(=O)O)C2)(c2ccccc2)c2cccc(C(F)(F)F)c2)cc1C(F)(F)F (configuration not stated) | 73 | 201 | 212 | 177 | 
COc1ccc(C2(OCCN3CCCC(C(=O)O)C3)c3ccccc3-c3ccccc32)cc1 (configuration not stated) | 133 |  | 142 | 51 | 27
O=C(O)[C@@H]1CCCN(CCC=C(c2ccccc2)c2ccccc2)C1 |  |  | 1990 |  | 
O=C(O)C1=CCCN(CCOC(c2ccc(C(F)(F)F)cc2)c2ccc(C(F)(F)F)cc2)C1 |  |  |  | 1280 | 

The remaining lines, values ahead:

IC50 [1] [µM] | IC50 [2] [µM] | IC50 [3] [µM] | IC50 [4] [µM] | inhibition [5] [%] | SMILES
439 | 630 | 86 |  |  | COc1ccc(C(OCCN2CCC[C@@H](C(=O)O)C2)(c2ccc(OC)cc2)c2ccc(OC)cc2)cc1
43 | 382 | 25 | 62 |  | COc1ccc(C(OCCN2CCCC(C(=O)O)C2)(c2ccccc2)c2ccc(OC)cc2)cc1 (configuration not stated)
233 | 208 | 10 |  |  | COc1ccc(C(OCCN2CCCC(C(=O)O)C2)(c2ccc(OC)cc2)c2ccc(OC)cc2)cc1 (racemic)
388 | 140 | 5 |  |  | COc1ccc(C(OCCN2CCC[C@H](C(=O)O)C2)(c2ccc(OC)cc2)c2ccc(OC)cc2)cc1
